Assay results from PubChem BioAssay.
Active and inactive are the calls of the source.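 The calls were made as follows, unless noted: active = visually confirmed hit in the image check and inhibition above 20%; inconclusive = visually confirmed hit but inhibition not above 20%; inactive = no visual hit in the image check.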

Legend:
[1] = inhibitors of TNFa-induced NFkB p65 translocation, primary screen, imaging, HUVEC, MLSMR starter and 10KST1 sets (AID 438;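 active = inhibition above 20% together with a positive visual image hit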;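 also: compound added about 3h40 before a 20 min TNFalpha stimulation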;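 as to inhibition: signal is the nuclear over cytoplasmic p65 intensity ratio per well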); conditions: HUVEC TNFa-induced p65 nuclear translocation; cell count: measured here: nuclei count (cytotoxicity indicator), at 2.08 µM; inhibition: at 2 µM, stronger effect = higher value, 0% TNFa-plus-vehicle, 100% no-TNFa wells
[2] = inhibitors of mutant huntingtin aggregation, primary screen, imaging, exon1htt(103Q)mCFP cells, high-content imaging (AID 483;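 active = visual image review flags a hit and inhibition of aggregation exceeds 20%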;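 also: compound exposure lasted 3 days before fixation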;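 as to nuclei count: percent of the per-plate median nuclei count of sample wells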); conditions: exon1htt(103Q)mCFP cell line, aggregate imaging, at 2 µM; inhibition of aggregation: stronger effect = higher value; nuclei count: measured here: cell count, toxicity
[3] = inhibitors of E-selectin induction by TNFa, primary screen, imaging, HUVEC, immunofluorescence, MLSMR starter and 10KST1 sets (AID 487); conditions: HUVEC TNFalpha-induced E-selectin immunofluorescence imaging, at 2 µM; inhibition: stronger effect = higher value; nuclei count: measured here: cell number, toxicity;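 as to inhibition: signal is fraction of cell area covered by stained E-selectin grains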;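 as to nuclei count: 100% = median nuclei count of all wells on the same plate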
[4] = target: Voltage-gated potassium channel subunit beta-2 (Rattus norvegicus) (UniProt P62483); assay: KvBeta enzyme negative modulators, primary screen, biochemical, NADPH fluorescence (AID 622;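 active = fluorescence slope higher than the sample average by over 3 SD, cut at about -0.22 in these data, passing the limit was not always enough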;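 also: slope of raw intensity against log time taken from 70 to 1610 s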); conditions: recombinant KvBeta, 4-cyanobenzaldehyde reduction, at 10 µM, stronger effect = higher value
Voltage-gated potassium channel subunit beta-2 (Rattus norvegicus), sequence (P62483 whole entry, looked up): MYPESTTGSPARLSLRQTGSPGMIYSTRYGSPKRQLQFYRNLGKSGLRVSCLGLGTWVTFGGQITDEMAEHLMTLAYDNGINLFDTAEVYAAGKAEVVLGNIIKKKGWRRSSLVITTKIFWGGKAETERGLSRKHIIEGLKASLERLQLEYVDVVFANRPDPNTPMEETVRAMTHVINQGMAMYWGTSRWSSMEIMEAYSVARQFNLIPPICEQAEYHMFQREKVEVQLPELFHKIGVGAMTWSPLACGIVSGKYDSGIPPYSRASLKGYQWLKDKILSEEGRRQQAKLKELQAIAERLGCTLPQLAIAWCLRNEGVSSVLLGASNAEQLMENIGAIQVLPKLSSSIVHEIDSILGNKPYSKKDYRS

[5] = target: Voltage-gated potassium channel subunit beta-2 (Rattus norvegicus) (UniProt P62483); assay: KvBeta positive modulators, primary screen, biochemical, NADPH fluorescence (AID 623;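 active = NADPH fluorescence slope more negative than the mean of all samples by about 3 SD, 99.7% confidence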;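 also: fluorescence intensity change per second fitted from 20 to 320 s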); conditions: Recombinant KvBeta, NADPH fluorescence decrease slope, 10 min; at 10 µM; stronger effect = lower value
[6] = target: Muscarinic acetylcholine receptor M4 (Homo sapiens) (UniProt P08173); assay: compounds altering M4/GIRK thallium flux, either direction, primary screen, M4 allosteric agonist project, cell-based, HEK293 M4/GIRK, BTC-AM (AID 625;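 active = fluorescence slope after compound addition differing from the mean of all tested samples at 99.7% confidence, mostly higher but some lower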;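 also: thallium influx through GIRK channels coupled to M4 in HEK293 cells with BTC-AM dye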); conditions: at 10 µM, actives lie on both sides
Muscarinic acetylcholine receptor M4 (Homo sapiens), sequence (P08173 whole entry, looked up): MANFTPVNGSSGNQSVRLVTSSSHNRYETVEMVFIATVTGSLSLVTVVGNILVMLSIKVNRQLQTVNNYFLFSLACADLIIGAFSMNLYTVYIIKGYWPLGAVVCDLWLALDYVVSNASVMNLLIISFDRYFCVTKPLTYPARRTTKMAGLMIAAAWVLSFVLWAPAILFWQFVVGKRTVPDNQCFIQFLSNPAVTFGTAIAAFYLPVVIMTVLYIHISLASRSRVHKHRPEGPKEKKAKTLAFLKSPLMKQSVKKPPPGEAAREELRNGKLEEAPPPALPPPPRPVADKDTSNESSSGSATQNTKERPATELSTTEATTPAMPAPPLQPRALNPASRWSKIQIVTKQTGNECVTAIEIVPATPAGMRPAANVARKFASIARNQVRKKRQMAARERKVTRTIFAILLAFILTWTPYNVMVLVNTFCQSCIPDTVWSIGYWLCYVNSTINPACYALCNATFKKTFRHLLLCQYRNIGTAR
Summary of the method: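 System: HEK293 cells with M4 receptor and GIRK channels | Incubation: Cells overnight at 37 °C, BTC-AM loading 1 h, reads 2 min total | Technique: Kinetic BTC-AM fluorescence sampled at 1 Hz, 10 s pre-addition baseline | Measure: Post-addition slope, 15–24 s, of baseline-normalized fluorescence | Control set: Carbachol positive, DMSO negative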

[7] = inhibitors of Sendai virus-induced IRF3 signaling, primary screen, TLR/RLR signaling modifier project, cell-based, Sendai virus stimulus, luciferase, 10K MLSCN set (AID 602276;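 active = inhibition at or above 50% at 10 µM; inactive = inhibition below 50%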;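 also: firefly luciferase from ISG56 promoter only with Renilla not read in this screen; 0% = Sendai virus plus DMSO and 100% = medium plus DMSO without virus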); conditions: HEK293 RL24 IRF3 luciferase reporter, at 10 µM, stronger effect = higher value
[8] = inhibitors of poly I:C-induced TLR3 signaling, primary screen, cell-based, poly I:C stimulus, luciferase, 10K MLSCN set (AID 602277;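 active = inhibition of the reporter signal at or above 50%; inactive = inhibition below 50%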); conditions: HEK293-TLR3 RL24 IRF3 luciferase reporter, at 10 µM, stronger effect = higher value

Row | SMILES | cell count [1] | inhibition [1] | inhibition of aggregation [2] | nuclei count [2] | inhibition [3] | nuclei count [3] | fluorescence slope [4] | NADPH fluorescence slope [5] | fluorescence slope [6] | inhibition [7] | inhibition [8]
1 | CC1N=C2c3ccccc3N=C(SCc3cc(=O)n4cc(Cl)ccc4n3)N2C1=O (stereo not drawn) | 346 | 7.6% (inactive) | 18.8% (inactive) | 102% | 32.4% (inactive) | 92.4% | -0.478 (inactive) | -0.0001 (inactive) | 0.00478 (inactive) | 13.1% (inactive) | 18.7% (inactive)
2 | O=c1ccn(Cc2ccccc2Cl)cc1 | 440 | 3% (inactive) | 1.3% (inactive) | 102% | 0.1% (inactive) | 131% | -0.426 (inactive) | -4e-05 (inactive) | 0.00507 (inactive) | 15.6% (inactive) | 14.2% (inactive)
3 | Cc1nc2c(=O)oc3ccccc3c2n1-c1ccccc1 | 579 | 2.9% (inactive) | 30.6% (inactive) | 90.3% | 33% (inactive) | 30.7% | -0.519 (inactive) | -3.7e-05 (inactive) | 0.0052 (inactive) | 12.7% (inactive) | 23.7% (inactive)
4 | c1ccc(-c2cn3c4c(sc3n2)CCCC4)cc1 | 789 | -4.8% (inactive) | 40% (inactive) | 118% | -34.8% (inactive) | 116% | -0.493 (inactive) | -7.1e-06 (inactive) | 0.00593 (inactive) | 5.66% (inactive) | 71.3% (active)
5 | CCC1Cc2c(nc3c4c(nc(N5CCOCC5)c(C#N)c24)NC(C)=N3)O1 (stereo not drawn) | 657 | 0.8% (inactive) | 7.2% (inactive) | 92.3% | 43.9% (inactive) | 97.4% | -0.35 (inactive) | -1.8e-05 (inactive) | 0.00571 (inactive) | 14.3% (inactive) | 1.06% (inactive)
6 | Cc1cc(Cl)ccc1OCCCC(=O)N1CCOCC1 | 571 | -1.5% (inactive) | -0.1% (inactive) | 94.9% | -29.2% (inactive) | 112% | -0.503 (inactive) | -0.000205 (inactive) | 0.00464 (inactive) | -29.3% (inactive) | -72.8% (inactive)
7 | COc1ccccc1-n1cnc(N)c1C(C)=O | 675 | -9.1% (inactive) | -12.9% (inactive) | 105% | -12.3% (inactive) | 110% | -0.586 (inactive) | -5.1e-05 (inactive) | 0.00353 (inactive) | 6.44% (inactive) | 5.79% (inactive)
8 | O=C(Nc1cccc(NC(=O)c2cccnc2)c1)c1cccnc1 | 515 | -3.3% (inactive) | -15.9% (inactive) | 96.4% | 2.1% (inactive) | 103% | -0.271 (inactive) | -1.6e-05 (inactive) | 0.0055 (inactive) | 15.2% (inactive) | 11% (inactive)
9 | O=C(CN1CCOCC1)Nc1cccc(C(=O)Nc2cccc(C(F)(F)F)c2)c1 | 199 | 4.3% (inactive) | 12.5% (inactive) | 90.7% | 1.6% (inactive) | 89.1% | -0.574 (inactive) | -6e-05 (inactive) | 0.0065 (inactive) | 7.38% (inactive) | -4.66% (inactive)
10 | Cc1nn(-c2ccccc2)c2c1C(c1c(C)[nH]c(C#N)c1C)C(C#N)=C(N)O2 (stereo not drawn) | 565 | -13.4% (inactive) | 9.2% (inactive) | 86% | 15.4% (inactive) | 101% | -0.391 (inactive) | 8.5e-05 (inactive) | 0.00623 (inactive) | 8.98% (inactive) | 13% (inactive)
11 | O=C(Nc1nc(-c2ccccc2)cs1)C1CCCCN1S(=O)(=O)c1ccccc1 (stereo not drawn) | 509 | 6.9% (inactive) | -0.8% (inactive) | 101% | -18.7% (inactive) | 96.2% | -0.659 (inactive) | 1.4e-05 (inactive) | 0.00633 (inactive) | -0.318% (inactive) | 1.39% (inactive)
12 | COc1ccc(CC(NC(C)=O)C(=O)NC2CCN(c3nc(C)cc(C)c3C#N)CC2)c(OC)c1 (stereo not drawn) | 750 | -7.4% (inactive) | -12.3% (inactive) | 121% | -32.4% (inactive) | 112% | -0.341 (inactive) | -1.7e-05 (inactive) | 0.00702 (inactive) | -9.6% (inactive) | -9.61% (inactive)
13 | O=C(Cn1cccc1C(=O)c1ccccc1)NCCN1CCOCC1 | 505 | 12.5% (inactive) | -9.1% (inactive) | 114% | 25% (inactive) | 98.8% | -0.583 (inactive) | -1.2e-05 (inactive) | 0.00604 (inactive) | 0.991% (inactive) | 12.8% (inactive)
14 | O=C(Nc1ccccc1C(=O)N1CCOCC1)c1ccncc1 | 389 | 0.7% (inactive) | 5.4% (inactive) | 107% | -97.8% (inactive) | 105% | -0.579 (inactive) | -3.8e-05 (inactive) | 0.00647 (inactive) | 5.72% (inactive) | 17.1% (inactive)
15 | Cc1ccc(C)c(N2CCN(C(=O)c3ccc(CS(=O)(=O)c4ccccc4C)o3)CC2)c1 | 555 | -15.1% (inactive) | 12.7% (inactive) | 95.8% | -45.9% (inactive) | 125% | -0.555 (inactive) | 4.4e-05 (inactive) | 0.00481 (inactive) | 11.1% (inactive) | 45.6% (inactive)
16 | OCCn1c(CSc2nnc(-c3ccco3)n2-c2ccccc2)nc2ccc(Cl)cc21 | 724 | 10.5% (inactive) | 6.6% (inactive) | 78.4% | 14.6% (inactive) | 90.8% | -0.574 (inactive) | -3.2e-05 (inactive) | 0.00847 (inactive) | 9.6% (inactive) | 24.7% (inactive)
17 | COc1cccc(NS(=O)(=O)c2cc(C)sc2C)c1 | 311 | -5.7% (inactive) | 3.3% (inactive) | 93% | -57% (inactive) | 113% | -0.467 (inactive) | -1.8e-05 (inactive) | 0.00503 (inactive) | 3.14% (inactive) | 24.9% (inactive)
18 | CCN(CC)S(=O)(=O)c1ccc(N2CCCC2)c(C(=O)OCC(=O)/C(C#N)=C(\C)N)c1 | 560 | -16% (inactive) | 6.5% (inactive) | 98.3% | 8.4% (inactive) | 101% | -0.428 (inactive) | 6.6e-05 (inactive) | 0.00583 (inactive) | 15.9% (inactive) | 24.1% (inactive)
19 | CCOc1ccccc1C1CC(=O)NC(SCC)=C1C#N (stereo not drawn) | 465 | -13% (inactive) | 18.7% (inactive) | 84.4% | -10% (inactive) | 130% | -0.326 (inactive) | -7.3e-05 (inactive) | 0.00457 (inactive) | 9.15% (inactive) | 17.5% (inactive)
20 | CCC(=O)N1CCc2cc(S(=O)(=O)CCC(=O)Nc3c(C)n(C)n(-c4ccccc4)c3=O)ccc21 | 598 | 7.7% (inactive) | -10.8% (inactive) | 116% | -110% (inactive) | 121% | -0.434 (inactive) | 0.000106 (inactive) | 0.00486 (inactive) | 2.43% (inactive) | 13.1% (inactive)
21 | CCN(c1ccc(OC)cc1)S(=O)(=O)c1ccc2c(c1)CCN2C(=O)CCC(=O)O | 625 | 8.3% (inactive) | -38.2% (inactive) | 92.1% | -35.6% (inactive) | 115% | -0.454 (inactive) | 2.3e-05 (inactive) | 0.00631 (inactive) | 14.1% (inactive) | 20.9% (inactive)
22 | Cc1ccc(OCC(O)Cn2c(=N)n(CCN3CCCCC3)c3ccccc32)cc1 (stereo not drawn) | 277 | 4.5% (inactive) | 2.3% (inactive) | 63.4% | -6.5% (inactive) | 96.8% | -0.381 (inactive) | -4.1e-05 (inactive) | 0.00474 (inactive) | -33.6% (inactive) | 62.2% (active)
23 | COc1ccc2c(-c3cccnc3)cc(=O)[nH]c2c1 | 363 | 4.3% (inactive) | -5.5% (inactive) | 84.5% | 36.3% (inactive) | 79.4% | -0.39 (inactive) | -9.1e-05 (inactive) | 0.00553 (inactive) | 13.4% (inactive) | 26.1% (inactive)
24 | CC(C)(C)n1ncc2c(=O)n(CC(=O)c3ccccc3)cnc21 | 473 | -1% (inactive) | -4.1% (inactive) | 126% | 22.9% (inactive) | 105% | -0.534 (inactive) | -2.2e-05 (inactive) | 0.00534 (inactive) | -21.3% (inactive) | -59.6% (inactive)
25 | Cc1cc(C)n2cc(CSCc3ccco3)nc2n1 | 566 | -13.6% (inactive) | 4.9% (inactive) | 89.3% | 18.2% (inactive) | 88.2% | -0.238 (inactive) | -2.7e-05 (inactive) | 0.00628 (inactive) | 11.1% (inactive) | 8.26% (inactive)
26 | Cc1ccc(C(=O)OCC(=O)c2ccc(Cl)s2)s1 | 654 | -24.7% (inactive) | 10.6% (inactive) | 86% | -13.1% (inactive) | 121% | -0.454 (inactive) | 0.000104 (inactive) | 0.00572 (inactive) | -26% (inactive) | -58% (inactive)
27 | Nc1cc(C(=O)O)ccc1Nc1ccc(F)c(F)c1 | 693 | -22.9% (inactive) | -0.6% (inactive) | 124% | 6.9% (inactive) | 96.9% | -0.44 (inactive) | 0.000103 (inactive) | 0.00669 (inactive) | -5.42% (inactive) | -4.51% (inactive)
28 | COc1ccc(N2CCC(CNS(=O)(=O)c3cccc(C(F)(F)F)c3)C2)cc1 (stereo not drawn) | 385 | 5.3% (inactive) | 30.1% (active) | 92.1% | -33.3% (inactive) | 132% | -0.494 (inactive) | -0.000248 (inactive) | 0.00389 (inactive) | 7.7% (inactive) | 2.96% (inactive)
